# Experimental data reported in ChEMBL document CHEMBL4834471 (J Med Chem, 2021).
# Activity calls are given as the source filed them. The rule behind the calls is not given here.
# Columns and labels:
# [1] = system: Mus musculus; test: Antiinflammatory activity in zymosan-induced CD-1 mouse peritonitis model assessed as reduction in immune cell infiltration into peritoneal cavity at 10 mg/kg, ip preincubated with compound for 30 mins followed by zymosan addition and measured after 4 hrs; assay type: functional, organism-based; details: time 270.0 min
# In short: (§1)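 Zymosan peritonitis with compound 10 mg/kg i.p. Vascular permeability assessed at 30 min after zymosan. Exudate LTB4 (ELISA) and peritoneal immune cell infiltration assessed at 4 h. Two-tailed unpaired t-test of log data.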
# [2] = system: Mus musculus; test: Antiinflammatory activity in zymosan-induced CD-1 mouse peritonitis model assessed as reduction in LTC4 level at 10 mg/kg, ip preincubated with compound for 30 mins followed by zymosan addition and measured after 30 mins by ELISA; assay type: functional, organism-based; details: time 60.0 min
# In short: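 Compound 10 mg/kg i.p. in zymosan-induced peritonitis; mice killed 30 min after zymosan injection; exudate LTC4 measured by ELISA; statistics by two-tailed unpaired t-test of log data.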
# [3] = target: Prostaglandin G/H synthase 1 (Homo sapiens) (UniProt P23219); test: Inhibition of COX-1 in human platelets assessed as reduction in 12-HHT formation at 10 uM using arachidonic acid as substrate preincubated for 5 mins followed by substrate addition and measured after 5 mins by RPL-HPLC method; assay type: tissue-based; details: Platelet, time 10.0 min
# Chain of Prostaglandin G/H synthase 1 (Homo sapiens) (P23219 whole entry): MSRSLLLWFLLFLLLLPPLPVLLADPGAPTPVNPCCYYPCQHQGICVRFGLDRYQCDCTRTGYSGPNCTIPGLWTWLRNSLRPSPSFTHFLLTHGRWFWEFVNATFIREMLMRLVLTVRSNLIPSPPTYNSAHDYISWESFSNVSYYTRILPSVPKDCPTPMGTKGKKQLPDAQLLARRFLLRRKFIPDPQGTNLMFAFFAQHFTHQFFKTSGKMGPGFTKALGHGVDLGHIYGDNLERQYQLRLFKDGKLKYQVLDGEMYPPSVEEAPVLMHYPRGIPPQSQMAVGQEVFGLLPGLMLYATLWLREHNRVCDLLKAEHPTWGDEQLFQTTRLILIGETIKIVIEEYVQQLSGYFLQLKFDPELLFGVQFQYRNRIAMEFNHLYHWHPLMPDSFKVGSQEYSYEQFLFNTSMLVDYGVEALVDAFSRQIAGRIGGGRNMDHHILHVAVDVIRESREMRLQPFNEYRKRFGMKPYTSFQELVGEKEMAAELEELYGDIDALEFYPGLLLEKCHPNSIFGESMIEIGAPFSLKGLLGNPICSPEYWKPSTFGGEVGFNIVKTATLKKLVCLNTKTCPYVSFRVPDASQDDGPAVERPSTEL
# [4] = system: Keratinocyte; test: Antiinflammatory activity in cytokine cocktail-induced reconstructed human epidermis model assessed as reduction in IL-8 level at 5 to 25 uM after 4 days by ELISA; assay type: functional, cell-based; details: dose 5-25 µM, time 4.0 day
# In short: (§2)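 Reconstructed human epidermis exposed to compound and stressed with a cytokine cocktail for 4 days. Readouts: IL-8 in growth medium, H&E morphology, transepidermal water loss, stratum corneum permeability to Lucifer yellow with DAPI nuclear stain, and surface pH. n = 2–3 independent experiments.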
# [5] = system: Mus musculus; test: Antiinflammatory activity in zymosan-induced CD-1 mouse peritonitis model assessed as reduction in 5-LOX product level at 10 mg/kg, po preincubated with compound for 60 mins followed by zymosan addition and measured after 30 mins; assay type: functional, organism-based; details: time 90.0 min
# In short: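 Oral dosing at 10 mg/kg in zymosan peritonitis; mice killed 30 min after zymosan. Peritoneal exudate lipid mediators and fatty acids profiled by UPLC-MS/MS, with LTC4 measured by ELISA; results expressed as fold change versus vehicle.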
# [6] = Drug degradation in mouse at 10 mg/kg, po; assay type: ADME, organism-based; details: in vivo
# In short: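 Mice with acute peritonitis dosed orally at 10 mg/kg; plasma compound and metabolite concentrations measured 90 min after administration from extracted chromatograms; n = 8 mice.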
# [7] = system: Keratinocyte; test: Antiinflammatory activity in cytokine cocktail-induced reconstructed human epidermis model assessed as improved skin barrier functions at 5 to 25 uM after 4 days; assay type: functional, cell-based; details: dose 5-25 µM, time 4.0 day; in short: as §2
# [8] = system: Mus musculus; test: Antiinflammatory activity in zymosan-induced CD-1 mouse peritonitis model assessed as reduction in LTB4 level at 10 mg/kg, ip preincubated with compound for 30 mins followed by zymosan addition and measured after 4 hrs by ELISA; assay type: functional, organism-based; details: time 270.0 min; in short: as §1
# [9] = Antioxidant activity assessed as DPPH radical scavenging activity at 0.1 to 10 uM incubated for 30 mins by microplate reader based assay; assay type: functional; details: dose 0.1-10 µM
# In short: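 Compound incubated with DPPH (50 mM, as printed) in ethanol for 30 min, then absorbance read at 520 nm. Ascorbic acid at 25 μM used as positive control; n = 4 independent experiments.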
# [10] = target: T1, Prostaglandin E synthase (Homo sapiens) (UniProt O14684); test: Inhibition of mPEGS1 in pathogenic Escherichia coli-stimulated human macrophages M1 at 1 uM by UPLC-MS/MS analysis; details: Macrophage
# T1 sequence (whole entry): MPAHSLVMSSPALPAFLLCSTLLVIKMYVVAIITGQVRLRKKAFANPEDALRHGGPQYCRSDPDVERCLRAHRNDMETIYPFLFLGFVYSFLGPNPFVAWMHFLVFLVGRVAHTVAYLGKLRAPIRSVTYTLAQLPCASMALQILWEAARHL
# In short: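 M1 macrophages obtained by GM-CSF differentiation for 6 days, then LPS/IFN-γ polarization for 48 h. Treated with compound at 1 μM and stimulated with pathogenic E. coli; lipid mediator network profiled by metabololipidomics against vehicle.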
# [11] = target: T2, Polyunsaturated fatty acid lipoxygenase ALOX15 (Homo sapiens) (UniProt P16050); test: Inhibition of 15-LOX in human PMNL assessed as reduction in 15-LOX product formation at 10 uM treated with AA and A23187 by RP-HPLC method; assay type: tissue-based
# T2 sequence (whole entry): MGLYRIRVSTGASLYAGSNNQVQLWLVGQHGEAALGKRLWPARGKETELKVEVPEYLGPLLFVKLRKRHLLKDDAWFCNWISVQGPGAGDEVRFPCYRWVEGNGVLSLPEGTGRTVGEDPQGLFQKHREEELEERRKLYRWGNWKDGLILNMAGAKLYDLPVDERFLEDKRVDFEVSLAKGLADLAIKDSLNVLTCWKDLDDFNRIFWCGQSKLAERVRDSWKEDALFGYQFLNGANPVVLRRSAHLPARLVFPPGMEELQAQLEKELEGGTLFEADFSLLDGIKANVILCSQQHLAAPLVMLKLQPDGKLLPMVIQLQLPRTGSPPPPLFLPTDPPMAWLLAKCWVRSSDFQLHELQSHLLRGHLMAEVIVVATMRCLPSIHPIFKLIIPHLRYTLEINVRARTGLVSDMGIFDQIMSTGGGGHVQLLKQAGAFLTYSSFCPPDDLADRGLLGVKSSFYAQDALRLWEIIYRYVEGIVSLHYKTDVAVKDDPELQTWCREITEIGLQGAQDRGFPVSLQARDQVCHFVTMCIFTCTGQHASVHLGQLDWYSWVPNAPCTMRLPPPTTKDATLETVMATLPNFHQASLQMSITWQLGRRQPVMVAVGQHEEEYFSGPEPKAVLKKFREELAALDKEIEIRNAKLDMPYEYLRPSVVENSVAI
# [12] = system: Monocyte; test: Cytotoxicity against human monocytes assessed as reduction in LDH release at <=1 uM after 2 to 24 hrs by CytoTox96 nonradioactive assay; assay type: cell-based; details: time 2-24 hrs
# In short: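 Monocytes at 4 × 10^5/mL in monocyte medium treated 2 or 24 h at 37 °C, 5% CO2, with 0.1% DMSO vehicle. LDH release measured by CytoTox 96 kit, with Triton X-100 (0.8%) defining maximum release.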
# [13] = target: T2, Polyunsaturated fatty acid lipoxygenase ALOX15 (Homo sapiens); test: Inhibition of 15-LOX in human PMNL assessed as reduction in 15-LOX product formation at 0.03 to 0.2 uM treated with AA and A23187 by RP-HPLC method; assay type: tissue-based; details: dose 0.03-0.2 µM
# [14] = Drug concentration in peritoneal exudate of CD-1 mouse at 30 mg/kg, po after 30 mins; assay type: ADME, organism-based, Peritoneal fluid; details: read-out: Ct
# In short: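 Oral dosing at 30 mg/kg in zymosan peritonitis; mice killed 30 min after zymosan injection. Compound concentrations measured in plasma and in peritoneal exudate.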
# [15] = Drug metabolism in human liver-on-chip assessed as compound conjugation with sulfate incubated for 48 hrs by UPLC-MS/MS analysis; assay type: ADME, tissue-based
# In short: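 Liver-on-chip built from differentiated HepaRG cells (hepatocyte-like and biliary-like) with a HUVEC endothelial layer. Loaded with compound at 1 μM and incubated 48 h; compound and metabolites quantified from extracted chromatograms; n = 3 independent experiments.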
# [16] = system: Mus musculus; test: Antiinflammatory activity BALB/c mouse assessed as inhibition of carbachol-induced bronchial reactivity at 10 mg/kg, po administered on day 0 and 7 and measured upto 21 days; assay type: functional, organism-based; details: time day <=21
compound,measurement,setting,value
C/C(=C\CC/C(C)=C/CC[C@]1(C)CCc2c(C)c(O)c(C)c(C)c2O1)CCC=C(CO)CO,Activity,[1],Active
same,Activity,[2],Active
same,inhibition,[3],inactive
same,Activity,[4],Active
same,Activity,[5],Active
same,Stabilty,[6],Stable
same,Activity,[7],Active
same,Activity,[8],Active
same,Activity,[9],inactive
same,inhibition,[10],inactive
same,inhibition,[11],inactive
same,Activity,[12],Non-Toxic
same,inhibition,[13],inactive
same,concentration at 0.5 h,[14],0.5 nM
same,Drug metabolism,[15],Metabolite_Detected
same,Activity,[16],Active
